These results are taken from ChEMBL document CHEMBL2429791, “Preparation of asymmetric urea derivatives that target prostate-specific membrane antigen for SPECT imaging” (J Med Chem, 2013).

In data set [1] the test system is Nucleic Acid. The data set is described as follows: Ratio of drug level in human PC3 cells xenografted in C.B.-17/Icr +/+ Jcl mouse to muscle of C.B.-17/Icr +/+ Jcl mouse xenografted with human LNCAP and PC3 cells at 25.9 MBq, iv after 3 hrs. Particulars: in vivo; call rule not given here. In kind it is ADME, organism-based. Summed up:
(§1)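 Mice (22–24 g) carried PC-3 (right shoulder) and LNCaP (left shoulder) tumors, raised by injecting 1–5 × 10⁶ cells in 1:1 PBS/Matrigel and used at about 5–10 mm diameter. [¹²⁵I]-tracer was given via the tail vein, n=4 per time point, and mice were decapitated at 2 min, 30 min, 1, 3 or 6 h. Tissues were weighed and γ-counted as %ID/g. Tumor/blood and tumor/muscle ratios were taken from %ID/g, mean ± SD.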
On the technique in general: A xenograft is tissue or cells of one species grown in another, often human tumour cells in immunodeficient mice.

Data set [2] relates to Intestine. The data set is described as follows: Biodistribution in intestine of C.B.-17/Icr +/+ Jcl mouse xenografted with human LNCAP and PC3 cells at 25.9 MBq, iv after 2 mins. Type of data set: ADME, organism-based. To be noted: in vivo. Summed up:
(§2)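 ¹²⁵I-labelled tracer given iv by tail vein to mice (22–24 g) bearing LNCaP (left shoulder) and PC-3 (right shoulder) xenografts of about 5–10 mm, grown from 1–5 × 10⁶ cells in 1:1 Matrigel. n=4 per time point; decapitated at 2 min, 30 min, 1, 3, 6 h. Tissues weighed and counted; uptake as %ID/g, mean ± SD.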

The test system of data set [3] is Stomach. The data set is described as follows: Biodistribution in stomach of C.B.-17/Icr +/+ Jcl mouse xenografted with human LNCAP and PC3 cells at 25.9 MBq, iv after 1 hr. In kind it is ADME, organism-based. To be noted: in vivo. Put shortly: (§3)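 Radioiodinated (¹²⁵I) tracer given by tail-vein injection to mice bearing LNCaP (left shoulder) and PC-3 (right shoulder) xenografts, 22–24 g, grown to about 5–10 mm. Groups of n=4 were decapitated at 2 min, 30 min, 1 h, 3 h or 6 h. Tissues were weighed and counted, and uptake was expressed as %ID/g (mean ± SD).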

In data set [4] the test system is Stomach. The data set is described as follows: Biodistribution in stomach of C.B.-17/Icr +/+ Jcl mouse xenografted with human LNCAP and PC3 cells at 25.9 MBq, iv after 3 hrs. To be noted: in vivo. In kind it is ADME, organism-based. Put shortly:
as §3

Data set [5] relates to Kidney. The data set is described as follows: Biodistribution in kidney of C.B.-17/Icr […] Jcl mouse xenografted with human LNCAP and PC3 cells at 25.9 MBq, iv after 1 hr. Type of data set: ADME, organism-based. Particulars: in vivo. Put shortly: as §2
The test system of data set [6] is Blood. The data set is described as follows: Biodistribution in blood of C.B.-17/Icr scid/scid Jcl mouse xenografted with human LNCAP and PC3 cells at 25.9 MBq, iv after 30 mins. Type of data set: ADME, organism-based. To be noted: in vivo, 0.5 h.
Data set [7] relates to Lung. The data set is described as follows: Biodistribution in lung of C.B.-17/Icr +/+ Jcl mouse xenografted with human LNCAP and PC3 cells at 25.9 MBq, iv after 1 hr. Type of data set: ADME, organism-based. To be noted: in vivo. Put shortly:
as §3

The test system of data set [8] is LNCaP. The data set is described as follows: Biodistribution in LNCAP cells in C.B.-17/Icr +/+ Jcl mouse xenografted with human LNCAP and PC3 cells at 25.9 MBq, iv after 30 mins. Particulars: in vivo, 0.5 h. In kind it is ADME, organism-based. Put shortly: as §2
Data set [9] deals with Intestine. The data set is described as follows: Biodistribution in intestine of C.B.-17/Icr +/+ Jcl mouse xenografted with human LNCAP and PC3 cells at 25.9 MBq, iv after 30 mins. Type of data set: ADME, organism-based. To be noted: in vivo, 0.5 h. Put shortly: as §2
Data set [10] concerns LNCaP. The data set is described as follows: Biodistribution in LNCAP cells in C.B.-17/Icr +/+ Jcl mouse xenografted with human LNCAP and PC3 cells at 25.9 MBq, iv after 6 hrs. In kind it is ADME, organism-based. To be noted: in vivo. Put shortly:
as §2

The subject of data set [11] is Liver. The data set is described as follows: Biodistribution in liver of C.B.-17/Icr […] Jcl mouse xenografted with human LNCAP and PC3 cells at 25.9 MBq, iv after 3 hrs. To be noted: in vivo. Type of data set: ADME, organism-based. Summed up:
as §2

Data set [12] has as its system Muscle tissue. The data set is described as follows: Biodistribution in muscle of C.B.-17/Icr +/+ Jcl mouse xenografted with human LNCAP and PC3 cells at 25.9 MBq, iv after 6 hrs. Type of data set: ADME, organism-based. To be noted: in vivo. Put shortly:
as §3

In data set [13] the test system is LNCaP. The data set is described as follows: Biodistribution in LNCAP cells in C.B.-17/Icr +/+ Jcl mouse xenografted with human LNCAP and PC3 cells at 25.9 MBq, iv after 2 mins. In kind it is ADME, organism-based. Particulars: in vivo. Put shortly: as §2
The subject of data set [14] is Spleen. The data set is described as follows: Biodistribution in spleen of C.B.-17/Icr scid/scid Jcl mouse xenografted with human LNCAP and PC3 cells at 25.9 MBq, iv after 30 mins. To be noted: in vivo, 0.5 h. In kind it is ADME, organism-based.
Data set [15] is described as follows: Ratio of drug level in human LNCAP cells xenografted in C.B.-17/Icr +/+ Jcl mouse to blood of C.B.-17/Icr +/+ Jcl mouse xenografted with human LNCAP and PC3 cells at 25.9 MBq, iv after 2 mins. Particulars: LNCAP tumour xenograft relative to blood. In kind it is ADME, organism-based. Put shortly: (§4)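 Tumor-to-blood and tumor-to-muscle ratios were calculated from %ID/g values in ¹²⁵I-tracer biodistribution in LNCaP/PC-3 xenografted mice. Tail-vein dosing, n=4 per time point, sacrifice at 2 min, 30 min, 1, 3 or 6 h.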

For data set [16], the system named is Spleen. The data set is described as follows: Biodistribution in spleen of C.B.-17/Icr +/+ Jcl mouse xenografted with human LNCAP and PC3 cells at 25.9 MBq, iv after 6 hrs. In kind it is ADME, organism-based. Particulars: in vivo. Summed up: as §3
Data set [17] deals with Serum. The data set is described as follows: Drug degradation in C.B.-17/Icr +/+ Jcl mouse serum after 6 hrs. In kind it is ADME, cell-free. Summed up:
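Serum came from heart blood of isoflurane-anesthetized male C.B.-17/Icr +/+ mice (20–22 g), centrifuged at 1,500 × g and stored at −80 °C. ¹²⁵I tracer was incubated in serum at 37 °C, then methanol was added. The sample was centrifuged at 5,000 × g, passed through a 0.45 μm filter, and analyzed by radio-HPLC for intact tracer versus degradation peaks.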

Data set [18] relates to Spleen. The data set is described as follows: Biodistribution in spleen of C.B.-17/Icr +/+ Jcl mouse xenografted with human LNCAP and PC3 cells at 25.9 MBq, iv after 30 mins. In kind it is ADME, organism-based. Particulars: in vivo, 0.5 h. Summed up:
as §3

For data set [19], the system named is Spleen. The data set is described as follows: Biodistribution in spleen of C.B.-17/Icr +/+ Jcl mouse xenografted with human LNCAP and PC3 cells at 25.9 MBq, iv after 1 hr. In kind it is ADME, organism-based. Particulars: in vivo. Put shortly:
as §3

In data set [20] the test system is Nucleic Acid. The data set is described as follows: Ratio of drug level in human LNCAP cells to human PC3 cells xenografted in C.B.-17/Icr […] Jcl mouse at 25.9 MBq, iv after 3 hrs. In kind it is ADME, organism-based. To be noted: in vivo.
A short description of data set [21]: Ratio of drug level in human LNCAP cells xenografted in C.B.-17/Icr +/+ Jcl mouse to blood of C.B.-17/Icr +/+ Jcl mouse xenografted with human LNCAP and PC3 cells at 25.9 MBq, iv after 6 hrs. Particulars: LNCAP tumour xenograft relative to blood. In kind it is ADME, organism-based. Summed up:
as §4

Data set [22] relates to Stomach. The data set is described as follows: Biodistribution in stomach of C.B.-17/Icr +/+ Jcl mouse xenografted with human LNCAP and PC3 cells at 25.9 MBq, iv after 2 mins. Type of data set: ADME, organism-based. Particulars: in vivo. Put shortly:
as §3

Data set [23] can be described thus: Ratio of drug level in human PC3 cells xenografted in C.B.-17/Icr +/+ Jcl mouse to blood of C.B.-17/Icr +/+ Jcl mouse xenografted with human LNCAP and PC3 cells at 25.9 MBq, iv after 3 hrs. Type of data set: ADME, organism-based. To be noted: PC3 tumour xenograft relative to blood. Put shortly:
as §1

Data set [24] relates to Kidney. The data set is described as follows: Biodistribution in kidney of C.B.-17/Icr […] Jcl mouse xenografted with human LNCAP and PC3 cells at 25.9 MBq, iv after 3 hrs. In kind it is ADME, organism-based. Particulars: in vivo. Summed up: as §2

Usually Kp stands for the ratio of the level in a tissue or fluid to that in plasma or blood.

As to `O=C(O)CC[C@H](NC(=O)N[C@@H](CSC1CC(=O)N(CCCC[C@H](NC(=O)CNC(=O)c2cccc([125I])c2)C(=O)O)C1=O)C(=O)O)C(=O)O` (some centres undefined), the Ratio in data set [1] stood at 1.5; in [20], 33.9. For the same compound, the Drug uptake in data set [2] turned out to be 3.6 % ID/g; in data set [3], 1 %ID; in data set [4] it was 1 %ID; in [5], 92.8 % ID/g; in data set [6], 1.5 % ID/g; in [7], 2.5 % ID/g. For the same compound, the Drug uptake worked out at 9.5 % ID/g in data set [8]; 11.2 % ID/g in data set [9]; 6.7 % ID/g in data set [10]; 9 % ID/g in data set [11]; 0.1 % ID/g in data set [12]; 4.2 % ID/g in data set [13]. Moreover, the Drug uptake result in data set [14] was “Active”; in data set [16], 9.7 % ID/g; in data set [18], 43.3 % ID/g; in data set [19] it was 36.5 % ID/g; in data set [22] it was 0.7 %ID/g; in data set [24], 110 % ID/g. The Kp at 2 min in data set [15] came out at 0.6. The Stability entry in data set [17] is recorded as “Stable”. Also, the Kp at 6 h in data set [21] was determined as 13.3. For the same compound, the partition ratio (Kp) at 3 h in data set [23] was 0.4.
